The source made the active and inactive calls. The calls are words filed in the database; no cut-off is given here.
Tests used:
[1] = target: T1, Ephrin type-A receptor 6 (Homo sapiens) (UniProt Q9UF33); assay: Inhibition of EPHA6 phosphorylation in growth factor-stimulated HUVEC at 3 uM after 24 hrs
T1 sequence (whole entry): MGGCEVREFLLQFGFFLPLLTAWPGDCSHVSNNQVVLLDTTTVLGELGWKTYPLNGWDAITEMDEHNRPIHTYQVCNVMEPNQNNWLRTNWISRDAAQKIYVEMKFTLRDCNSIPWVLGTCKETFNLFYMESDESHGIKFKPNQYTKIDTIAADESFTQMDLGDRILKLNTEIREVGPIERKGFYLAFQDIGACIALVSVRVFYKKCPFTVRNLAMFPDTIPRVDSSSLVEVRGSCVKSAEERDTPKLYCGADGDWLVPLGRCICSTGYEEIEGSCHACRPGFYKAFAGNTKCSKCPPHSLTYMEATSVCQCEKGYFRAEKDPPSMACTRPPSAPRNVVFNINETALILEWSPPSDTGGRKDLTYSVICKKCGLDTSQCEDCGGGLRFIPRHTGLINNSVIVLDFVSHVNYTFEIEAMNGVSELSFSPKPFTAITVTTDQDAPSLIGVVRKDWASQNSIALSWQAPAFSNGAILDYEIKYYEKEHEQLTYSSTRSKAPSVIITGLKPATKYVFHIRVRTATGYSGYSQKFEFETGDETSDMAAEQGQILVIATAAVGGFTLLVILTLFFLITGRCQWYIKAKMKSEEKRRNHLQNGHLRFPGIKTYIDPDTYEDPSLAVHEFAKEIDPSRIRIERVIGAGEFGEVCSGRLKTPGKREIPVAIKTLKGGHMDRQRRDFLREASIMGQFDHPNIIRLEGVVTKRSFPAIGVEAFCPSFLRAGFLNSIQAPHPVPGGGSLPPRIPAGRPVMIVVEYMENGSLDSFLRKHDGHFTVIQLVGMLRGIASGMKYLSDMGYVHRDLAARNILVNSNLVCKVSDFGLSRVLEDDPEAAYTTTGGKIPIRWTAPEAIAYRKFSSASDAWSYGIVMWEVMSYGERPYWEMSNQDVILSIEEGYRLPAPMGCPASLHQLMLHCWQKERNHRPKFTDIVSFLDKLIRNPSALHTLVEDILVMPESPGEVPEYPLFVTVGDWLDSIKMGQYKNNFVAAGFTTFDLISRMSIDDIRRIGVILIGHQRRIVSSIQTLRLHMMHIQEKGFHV

[2] = target: Tyrosine-protein kinase transmembrane receptor ROR2 (Homo sapiens) (UniProt Q01974); assay: Inhibition of ROR2 phosphorylation in growth factor-stimulated HUVEC at 3 uM after 24 hrs
[3] = target: Tyrosine-protein kinase receptor Tie-1 (Homo sapiens) (UniProt P35590); assay: Inhibition of TIE-1 phosphorylation in growth factor-stimulated HUVEC at 3 uM after 24 hrs
[4] = target: Tyrosine-protein kinase receptor UFO (Homo sapiens) (UniProt P30530); assay: Inhibition of AXL phosphorylation in growth factor-stimulated HUVEC at 3 uM after 24 hrs
[5] = target: T2, Tyrosine-protein kinase receptor TYRO3 (Homo sapiens) (UniProt Q06418); assay: Inhibition of DTK phosphorylation in growth factor-stimulated HUVEC at 3 uM after 24 hrs
T2 sequence (whole entry): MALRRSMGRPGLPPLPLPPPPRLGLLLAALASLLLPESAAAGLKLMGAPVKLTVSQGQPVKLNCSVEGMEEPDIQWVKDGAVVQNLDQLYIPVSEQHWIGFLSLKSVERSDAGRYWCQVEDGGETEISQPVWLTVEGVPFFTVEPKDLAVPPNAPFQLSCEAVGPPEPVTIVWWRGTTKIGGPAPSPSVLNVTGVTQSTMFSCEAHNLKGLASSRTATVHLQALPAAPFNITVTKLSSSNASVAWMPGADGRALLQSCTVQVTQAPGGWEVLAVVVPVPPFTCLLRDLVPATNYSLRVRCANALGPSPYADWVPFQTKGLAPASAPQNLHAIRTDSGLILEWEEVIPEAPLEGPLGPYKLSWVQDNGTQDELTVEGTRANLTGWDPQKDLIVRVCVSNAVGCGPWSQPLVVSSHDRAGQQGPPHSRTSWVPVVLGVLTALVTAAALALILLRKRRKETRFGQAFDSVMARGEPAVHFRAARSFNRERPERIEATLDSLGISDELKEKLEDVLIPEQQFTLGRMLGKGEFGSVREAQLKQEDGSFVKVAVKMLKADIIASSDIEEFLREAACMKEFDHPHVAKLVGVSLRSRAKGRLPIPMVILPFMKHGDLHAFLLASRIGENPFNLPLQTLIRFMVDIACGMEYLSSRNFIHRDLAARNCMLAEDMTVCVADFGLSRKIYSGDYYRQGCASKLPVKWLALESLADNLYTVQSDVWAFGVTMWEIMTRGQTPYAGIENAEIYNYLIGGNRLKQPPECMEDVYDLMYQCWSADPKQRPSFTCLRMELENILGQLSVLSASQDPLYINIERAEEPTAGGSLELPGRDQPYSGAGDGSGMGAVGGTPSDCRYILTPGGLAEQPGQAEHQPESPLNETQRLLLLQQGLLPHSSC

[6] = target: Epidermal growth factor receptor (Homo sapiens) (UniProt P00533); assay: Inhibition of EGFR phosphorylation in growth factor-stimulated HUVEC at 3 uM after 24 hrs
[7] = target: T3, Vascular endothelial growth factor receptor 2 (Homo sapiens, UniProt P35968); assay: Inhibition of VEGFR2 phosphorylation in growth factor-stimulated HUVEC at 3 uM after 24 hrs
[8] = target: Vascular endothelial growth factor receptor 1 (Homo sapiens) (UniProt P17948); assay: Inhibition of VEGFR1 phosphorylation in growth factor-stimulated HUVEC at 3 uM after 24 hrs
[9] = target: Vascular endothelial growth factor receptor 1 (Homo sapiens) (UniProt P17948); assay: Inhibition of VEGFR1 phosphorylation in growth factor-stimulated HUVEC
[10] = tested on: HUVEC; assay: cells; settings: Homo sapiens, 24 h
[11] = target: T3, Vascular endothelial growth factor receptor 2; assay: Inhibition of human recombinant VEGFR2
[12] = tested on: HUVEC; assay: Cytotoxicity against HUVEC assessed as decrease in cell viability at 1 to 100 uM after 24 hrs by Hoechst 33258 staining method; assay type: cell-based; settings: human
Procedure, shortened: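 HUVEC seeded at 20,000 cells/cm²; after 24 h, treated with test agent (0–100 µM) in RPMI 1640 + 2% FCS for 24 h. Cells lysed by freezing at −80 °C, lysates incubated with Hoechst 33258 for 1 h with agitation. Fluorescence read at ex 360/em 460 nm; expressed as % variation vs untreated; mean ± SD, n = 3 in triplicate.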

[13] = tested on: HUVEC; assay: Cytostatic activity against HUVEC assessed as decrease in metabolic activity after 24 hrs by MTT assay; assay type: ADME, cell-based, Homo sapiens
Procedure, shortened: (§1)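 Primary HUVEC (passage ≤5) seeded at 20,000 cells/cm² in complete medium; after 24 h, exposed to test agent (0–100 µM) in RPMI 1640 + 2% heat-inactivated FCS for 24 h. MTT 0.4 mg/mL, 37 °C for 3 h; formazan dissolved in DMSO, absorbance read at 570/630 nm. Expressed as % variation vs untreated medium; mean ± SD, n = 3 in triplicate.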

[14] = tested on: HUVEC; assay: Cytostatic activity against HUVEC assessed as decrease in metabolic activity at 100 uM after 24 hrs by MTT assay relative to control; assay type: ADME, cell-based; design: scale not given: the % may be the effect or the level left; settings: human; procedure, shortened: as §1
[15] = tested on: HUVEC; assay: Cytostatic activity against HUVEC assessed as decrease in metabolic activity at 1.5 uM after 24 hrs by MTT assay relative to control; assay type: ADME, cell-based; design: scale not given: the % may be the effect or the level left; settings: human; procedure, shortened: as §1

Sequence of Vascular endothelial growth factor receptor 1 (Homo sapiens) (P17948 whole entry): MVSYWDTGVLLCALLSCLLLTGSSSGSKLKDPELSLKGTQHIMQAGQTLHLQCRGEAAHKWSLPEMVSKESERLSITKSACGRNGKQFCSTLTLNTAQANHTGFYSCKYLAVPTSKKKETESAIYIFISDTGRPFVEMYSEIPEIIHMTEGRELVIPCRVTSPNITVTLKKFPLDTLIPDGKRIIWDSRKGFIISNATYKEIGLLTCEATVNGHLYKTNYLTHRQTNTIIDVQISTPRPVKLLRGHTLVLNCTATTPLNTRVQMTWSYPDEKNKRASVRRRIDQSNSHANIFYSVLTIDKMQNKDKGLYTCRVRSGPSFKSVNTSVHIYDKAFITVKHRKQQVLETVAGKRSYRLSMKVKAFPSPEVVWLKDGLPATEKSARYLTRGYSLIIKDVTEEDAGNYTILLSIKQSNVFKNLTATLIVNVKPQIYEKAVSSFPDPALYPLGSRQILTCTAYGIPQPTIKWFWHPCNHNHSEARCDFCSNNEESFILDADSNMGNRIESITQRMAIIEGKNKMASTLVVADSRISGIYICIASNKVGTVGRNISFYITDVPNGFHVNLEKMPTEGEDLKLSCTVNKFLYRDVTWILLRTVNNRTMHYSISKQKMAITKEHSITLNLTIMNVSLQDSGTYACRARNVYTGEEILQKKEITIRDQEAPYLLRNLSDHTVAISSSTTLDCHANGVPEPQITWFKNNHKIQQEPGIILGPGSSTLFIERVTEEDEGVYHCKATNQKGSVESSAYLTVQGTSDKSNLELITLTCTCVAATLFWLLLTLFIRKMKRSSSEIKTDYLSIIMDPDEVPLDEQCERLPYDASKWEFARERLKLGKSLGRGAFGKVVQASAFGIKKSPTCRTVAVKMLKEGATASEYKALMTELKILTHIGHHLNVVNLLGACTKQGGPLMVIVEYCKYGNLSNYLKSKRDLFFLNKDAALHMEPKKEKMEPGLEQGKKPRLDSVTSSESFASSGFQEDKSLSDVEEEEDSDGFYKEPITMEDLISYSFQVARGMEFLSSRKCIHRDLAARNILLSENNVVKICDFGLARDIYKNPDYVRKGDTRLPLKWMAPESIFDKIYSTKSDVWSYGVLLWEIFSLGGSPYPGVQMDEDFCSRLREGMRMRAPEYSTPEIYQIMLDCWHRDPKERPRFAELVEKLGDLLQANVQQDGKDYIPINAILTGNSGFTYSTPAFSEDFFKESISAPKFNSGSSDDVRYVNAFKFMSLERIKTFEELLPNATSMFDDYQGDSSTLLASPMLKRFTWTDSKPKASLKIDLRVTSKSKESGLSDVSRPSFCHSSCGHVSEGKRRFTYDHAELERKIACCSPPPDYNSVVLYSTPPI
T3 sequence (P35968 whole entry): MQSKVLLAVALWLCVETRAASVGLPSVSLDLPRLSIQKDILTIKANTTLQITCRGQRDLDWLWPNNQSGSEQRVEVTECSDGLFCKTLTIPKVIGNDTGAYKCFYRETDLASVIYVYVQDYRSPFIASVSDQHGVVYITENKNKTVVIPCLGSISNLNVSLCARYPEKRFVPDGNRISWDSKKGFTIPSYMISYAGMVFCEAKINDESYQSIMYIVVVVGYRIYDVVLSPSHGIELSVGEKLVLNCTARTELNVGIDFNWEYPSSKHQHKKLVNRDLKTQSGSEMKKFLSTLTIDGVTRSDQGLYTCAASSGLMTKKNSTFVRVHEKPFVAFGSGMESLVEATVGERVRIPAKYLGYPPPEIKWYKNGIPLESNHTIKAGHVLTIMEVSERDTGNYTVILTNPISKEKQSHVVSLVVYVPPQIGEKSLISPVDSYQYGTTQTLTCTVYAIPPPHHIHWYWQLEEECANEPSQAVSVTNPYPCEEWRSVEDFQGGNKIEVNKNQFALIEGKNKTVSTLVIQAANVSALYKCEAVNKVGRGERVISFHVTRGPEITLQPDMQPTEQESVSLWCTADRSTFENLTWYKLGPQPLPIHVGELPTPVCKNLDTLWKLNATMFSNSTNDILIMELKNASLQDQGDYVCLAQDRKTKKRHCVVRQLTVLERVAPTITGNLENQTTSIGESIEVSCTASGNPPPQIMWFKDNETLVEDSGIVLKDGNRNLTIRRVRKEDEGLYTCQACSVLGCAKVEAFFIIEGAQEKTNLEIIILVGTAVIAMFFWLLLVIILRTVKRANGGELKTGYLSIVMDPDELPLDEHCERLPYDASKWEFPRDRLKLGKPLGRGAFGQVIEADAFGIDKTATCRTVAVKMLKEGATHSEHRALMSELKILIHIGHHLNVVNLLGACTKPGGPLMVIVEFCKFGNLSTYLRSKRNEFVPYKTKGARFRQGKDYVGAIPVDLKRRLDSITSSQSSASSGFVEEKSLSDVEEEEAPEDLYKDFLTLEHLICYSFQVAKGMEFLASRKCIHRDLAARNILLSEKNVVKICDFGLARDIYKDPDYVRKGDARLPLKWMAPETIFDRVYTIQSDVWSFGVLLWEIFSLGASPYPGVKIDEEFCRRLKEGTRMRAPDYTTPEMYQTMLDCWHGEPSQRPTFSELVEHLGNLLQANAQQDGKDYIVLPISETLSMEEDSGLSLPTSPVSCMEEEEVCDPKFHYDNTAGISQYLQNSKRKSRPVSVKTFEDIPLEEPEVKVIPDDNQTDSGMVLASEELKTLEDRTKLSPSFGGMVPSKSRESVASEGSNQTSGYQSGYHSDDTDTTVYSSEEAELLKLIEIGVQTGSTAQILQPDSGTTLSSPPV
Sequence of Tyrosine-protein kinase transmembrane receptor ROR2 (Homo sapiens) (Q01974 whole entry): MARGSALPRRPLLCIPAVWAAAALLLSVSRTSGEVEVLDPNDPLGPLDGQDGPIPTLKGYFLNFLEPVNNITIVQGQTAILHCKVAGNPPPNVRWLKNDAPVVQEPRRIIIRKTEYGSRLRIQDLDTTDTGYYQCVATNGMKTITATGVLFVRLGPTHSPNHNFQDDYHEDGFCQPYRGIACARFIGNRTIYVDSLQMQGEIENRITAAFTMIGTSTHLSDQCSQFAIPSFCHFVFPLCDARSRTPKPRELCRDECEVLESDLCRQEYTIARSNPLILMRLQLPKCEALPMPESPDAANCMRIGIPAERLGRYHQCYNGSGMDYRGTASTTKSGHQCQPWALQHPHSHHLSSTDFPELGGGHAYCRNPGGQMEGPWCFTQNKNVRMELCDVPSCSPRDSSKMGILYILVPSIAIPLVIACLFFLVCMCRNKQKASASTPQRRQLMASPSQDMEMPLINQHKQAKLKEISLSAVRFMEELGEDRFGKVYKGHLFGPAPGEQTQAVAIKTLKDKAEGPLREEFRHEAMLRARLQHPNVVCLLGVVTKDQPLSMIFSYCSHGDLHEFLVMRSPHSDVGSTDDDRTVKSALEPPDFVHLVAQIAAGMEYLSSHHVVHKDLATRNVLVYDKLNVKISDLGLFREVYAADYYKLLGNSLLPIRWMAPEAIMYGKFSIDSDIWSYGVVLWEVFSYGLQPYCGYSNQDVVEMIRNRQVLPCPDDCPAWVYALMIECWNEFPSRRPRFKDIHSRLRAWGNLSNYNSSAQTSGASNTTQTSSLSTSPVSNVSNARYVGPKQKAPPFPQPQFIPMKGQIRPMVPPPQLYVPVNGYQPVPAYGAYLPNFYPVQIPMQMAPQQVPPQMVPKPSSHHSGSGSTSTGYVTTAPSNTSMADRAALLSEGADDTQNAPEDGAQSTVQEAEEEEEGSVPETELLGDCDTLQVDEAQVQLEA
Sequence of Tyrosine-protein kinase receptor UFO (Homo sapiens) (P30530 whole entry): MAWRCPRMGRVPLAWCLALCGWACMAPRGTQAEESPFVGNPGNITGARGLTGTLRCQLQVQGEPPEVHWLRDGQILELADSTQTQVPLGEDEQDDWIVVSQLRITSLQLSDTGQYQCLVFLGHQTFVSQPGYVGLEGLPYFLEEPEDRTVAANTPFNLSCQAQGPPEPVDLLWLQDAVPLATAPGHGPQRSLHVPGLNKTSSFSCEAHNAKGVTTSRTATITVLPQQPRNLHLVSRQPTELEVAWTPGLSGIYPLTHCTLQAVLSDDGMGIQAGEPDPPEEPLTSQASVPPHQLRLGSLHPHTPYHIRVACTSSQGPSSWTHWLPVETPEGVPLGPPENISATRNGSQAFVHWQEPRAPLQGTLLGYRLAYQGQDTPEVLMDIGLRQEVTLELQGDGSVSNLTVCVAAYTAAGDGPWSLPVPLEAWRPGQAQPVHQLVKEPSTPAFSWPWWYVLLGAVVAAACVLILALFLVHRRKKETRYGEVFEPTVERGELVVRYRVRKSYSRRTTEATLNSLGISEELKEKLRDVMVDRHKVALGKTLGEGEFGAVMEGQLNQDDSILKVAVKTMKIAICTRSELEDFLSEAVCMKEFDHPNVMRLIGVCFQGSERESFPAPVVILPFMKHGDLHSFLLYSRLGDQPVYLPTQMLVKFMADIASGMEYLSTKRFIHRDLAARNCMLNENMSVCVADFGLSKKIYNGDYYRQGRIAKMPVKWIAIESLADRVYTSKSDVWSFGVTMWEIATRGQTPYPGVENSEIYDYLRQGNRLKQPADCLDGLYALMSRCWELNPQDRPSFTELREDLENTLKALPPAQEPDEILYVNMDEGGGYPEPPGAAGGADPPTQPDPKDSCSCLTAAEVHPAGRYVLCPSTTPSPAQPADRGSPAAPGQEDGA

## O=c1[nH]c(CN2CCCCC2)nc2cc(-c3cn(Cc4ccccc4)c4ccccc34)sc12 [listing 1 of 2 here]
[1]
  inhibition: Active
[2]
  inhibition: Active
[3]
  inhibition: Active
[4]
  inhibition: Active
[5]
  inhibition: Active
[6]
  inhibition: Active
[7]
  inhibition: Active
[8]
  inhibition: Active

## CCN(CC)CCNC(=O)c1c(C)[nH]c(/C=C2\C(=O)Nc3ccc(F)cc32)c1C [SUNITINIB]
[9]
  inhibition: Active
[10]
  EC50: 645 nM

## O=c1[nH]c(CN2CCCCC2)nc2cc(-c3cn(Cc4ccccc4)c4ccccc34)sc12 [listing 2 of 2 here]
[11]
  IC50: 2250 nM

## O=C(O)C(O)C(O)C(=O)O.O=c1[nH]c(CN2CCCCC2)nc2cc(-c3cn(Cc4ccccc4)c4ccccc34)sc12
[12]
  Activity: Non-toxic
[13]; Homo sapiens, HUVEC
  EC50: 12000 nM
[13]; human, huvec
  Activity: Dose-dependent effect
[14]
  Activity: 51%
[15]
  Activity: 9%
[10]
  EC50: 31 nM

Reference: ChEMBL document CHEMBL2375356, “Design, synthesis and biological evaluation of new classes of thieno[3,2-d]pyrimidinone and thieno[1,2,3]triazine as inhibitor of vascular endothelial growth factor receptor-2 (VEGFR-2)” (Eur J Med Chem, 2013)
